Measurements gathered from unrelated publications.
Compare with care: the assays were run in different laboratories.
CDK7: Cyclin-dependent kinase 7 (CDK7, Homo sapiens, UniProt P50613)

| Compound | target | test | setting | measurement | value |
| --- | --- | --- | --- | --- | --- |
| C1=C/COCc2cc(ccc2OCCN2CCCC2)Nc2nccc(n2)-c2cccc(c2)COC/1 | CDK7 | binding | 0.1 µM | remaining binding | 21% |
| C=CC(=O)N1CCC([C@@H]2CCNc3c(C(N)=O)c(-c4ccc(Oc5ccccc5)cc4)nn32)CC1 | CDK7 | enzyme activity, inhibitor | 1 µM | inhibition | 21% |
| N#Cc1ccc(NC(=O)Nc2ccccc2)cc1 | CDK7 | cell-free assay, competition with immobilised ligand | 25 µM | remaining binding | 94% |
| COc1ccc2oc(-c3ccc4nc(N)oc4c3)c/c(=N\c3ccccc3NC(=O)CCN)c2c1 | CDK7 | binding | 1 µM | remaining binding | 97% |
| CN1CCN(C(=O)c2ccc(NC(=O)Nc3ccc(N(C)c4ccnc(Nc5ccc(CS(C)(=O)=O)cc5)n4)cc3)cc2)CC1 | CDK7 | binding, competition with immobilised ligand | 1 µM | remaining binding | 61% |
| CNS(=O)(=O)c1ccc(Nc2ncc(C(F)(F)F)c(N3CCC[C@](C)(O)C3)n2)c(C)c1 | CDK7 | binding, competition with immobilised ligand | 1 µM | remaining binding | 83% |
| Cc1ccc(NC(=O)c2ccnc(C(F)(F)F)c2)cc1-c1cc(OCCO)nc(N2CCOCC2)c1 | CDK7 | binding, competition with immobilised ligand | 1 µM | remaining binding | 98% |
| C[C@]1(O)CCCN(c2nc(Nc3ccc(S(=O)(=O)N[C@H]4CC[C@H](CN5CCN(c6ccc(C7CCC(=O)NC7=O)cc6F)CC5)CC4)cc3Cl)ncc2C(F)(F)F)C1 (some centres unmarked) | CDK7 | binding, competition with immobilised ligand | 1 µM | remaining binding | 100% |
| CCCCC(=O)Nc1ccc(-c2ccc3ncn(CCC)c(=O)c3c2)cn1 | CDK7 | binding, competition with immobilised ligand | 0.5 µM | remaining binding | 83% |
| C=CC(=O)N1CCC[C@@H](n2nc(-c3ccc(Oc4ccccc4)cc3)c3c(N)ncnc32)C1 | CDK7 | enzyme activity, inhibitor | 1 µM | inhibition | 28% |
| CC(C)S(=O)(=O)c1ccc2nccc(Nc3ccc4sc(C5CCCC5)nc4c3)c2c1 | Cyclin-dependent kinase 7, with cyclin H (CDK7, Homo sapiens, UniProt P50613) | enzyme activity, inhibitor | 1 µM | activity vs control | 106% |
